Experimental data of several laboratories.
Each line is one published result; the experiments were not run side by side.
Sample: plasma

CCc1nc2c(C)cc(N3CCN(CC(=O)N4CC(O)C4)CC3)cn2c1N(C)c1nc(-c2ccc(F)cc2)c(C#N)s1
AUC(0-inf) (human; oral; 1000 mg; fed, healthy volunteers): 71400 ng·h/mL

CO[C@H]1/C=C\C=C(/C)C(=O)NC2=CC(=O)C(NCCN(C)C)=C(C[C@@H](C)C[C@H](OC)[C@H](O)[C@@H](C)/C=C(\C)[C@@H]1OC(N)=O)C2=O
AUC(0-inf) (human; intravenous; 27 mg/m²; patients, infusion): 4140 ng·h/mL

Cn1cc(-c2ccc(S(=O)(=O)[C@@H]3C[C@@H](C(=O)NC4(C#N)CC4)N(C(=O)C4(C(F)(F)F)CC4)C3)c(C(F)(F)F)c2)cn1
AUC(0-inf) (human; oral; 100 mg; single dose, fasted, healthy volunteers): 10600 ng·h/mL

COc1ccc2[nH]c([S+]([O-])Cc3ncc(C)c(OC)c3C)nc2c1 (centres unmarked)
AUC(0-inf) (male human; oral; 100 µg): 2.46 ng·h/mL

CO[C@H]1CC[C@H](N2C(=O)CNc3ncc(-c4ccc(C(C)(C)O)nc4)nc32)CC1
AUC(0-inf) (human; oral; 15 mg; patients): 378 ng·h/mL

CCOc1ccc(Cc2cc([C@@H]3S[C@H](CO)[C@@H](O)[C@H](O)[C@H]3O)c(OC)cc2C)cc1
AUC(0-inf) (male human; oral; 5 mg; single dose, fasted): 2010 ng·h/mL

CNC(=O)c1ccccc1Sc1ccc2c(/C=C/c3ccccn3)n[nH]c2c1
AUC(0-inf) (human; oral; 5 mg; single dose, fasted): 197 ng·h/mL

O=C(Nc1c(Cl)cncc1Cl)c1ccc(OC(F)F)c(OCC2CC2)c1
AUC(0-inf) (human; oral; 0.375 mg; multiple doses, once daily): 81.4 ng·h/mL

CCCOc1ccc([C@H]2CNC(=O)N2c2ccc3[nH]cnc3c2)cc1
AUC(0-inf) (human; oral; 200 mg; fasted, healthy volunteers): 2110 ng·h/mL

COc1ccc(-n2nc(C(N)=O)c3c2C(=O)N(c2ccc(N4CCCCC4=O)cc2)CC3)cc1
AUC(0-inf) (human; oral; 10 mg; single dose, healthy volunteers): 2530 ng·h/mL

CS(=O)(=O)CCC#N
AUC(0-inf) (human; oral; 1000 mg; single dose, fasted): 930000 ng·h/mL

CC(=O)Oc1ccccc1C(=O)O
AUC(0-inf) (human; oral; 650 mg; healthy volunteers): 7690 ng·h/mL

COc1ccc([C@@H]2CN(C(=O)[C@@H](O)CO)C[C@@]2(C)[C@@H](C)O)cc1OC1CN(c2ccc(C)cn2)C1
AUC(0-inf) (human; oral; 5 mg; single dose, healthy volunteers): 1850 ng·h/mL

C[C@@H](Oc1ccc(S(C)(=O)=O)cc1C(=O)N1C[C@@H]2C[C@]2(c2cc(C(F)(F)F)on2)C1)C(F)(F)F
AUC(0-inf) (human; oral; 25 mg; single dose): 12.2 µM·h

Nc1ccc(-c2nc([C@H]3CCc4cc(-c5cc(Cl)ccc5-n5cnnn5)cc(=O)n43)c(F)[nH]2)c(F)n1
AUC(0-inf) (human; oral; 80 mg; single dose, fed): 15900 ng·h/mL

O=C(/C=C/c1cccc(S(=O)(=O)Nc2ccccc2)c1)NO
AUC(0-inf) (human; intravenous; 2000 mg/m²; patients): 86400 ng·h/mL

CCCCC[C@H](O)CC[C@@H]1[C@H]2Cc3cccc(OCC(=O)O)c3C[C@H]2C[C@H]1O
AUC(0-inf) (human; inhaled; 18 µg; single dose, healthy volunteers): 0.34 ng·h/mL

CC(C)(O)c1ccccc1-c1ccc2[nH]c(/C=C/c3ccc(C(F)(F)F)cc3)nc2c1
AUC(0-inf) (male human; oral; 30 mg; single dose, fasted): 5690 ng·h/mL

C[C@@]1(c2cc(NC(=O)c3ccc(C#N)cn3)ccc2F)C=CSC(N)=N1
AUC(0-inf) (human; oral; 10 mg; single dose): 1040 ng·h/mL

C[C@@H](Oc1ccc(S(C)(=O)=O)cc1C(=O)N1C[C@@H]2C[C@]2(c2cc(C(F)(F)F)on2)C1)C(F)(F)F
AUC(0-inf) (human; oral; 25 mg; fasted, tablet): 9.17 µM·h

CC(C)n1cc(C#N)c2cc(-n3cc(C(=O)O)cn3)ccc21
AUC(0-inf) (human; oral; 200 mg; single dose, fasted, healthy volunteers): 44300 ng·h/mL

CC(C)(Sc1ccncc1-c1ccc(C#N)c2ccccc12)C(=O)O
AUC(0-inf) (male human; oral; 5 mg; single dose, fed, healthy volunteers): 92.8 ng·h/mL

COc1ccc(-n2nc(C(N)=O)c3c2C(=O)N(c2ccc(N4CCCCC4=O)cc2)CC3)cc1
AUC(0-inf) (male human; oral; 25 mg; single dose): 3410 ng·h/mL

CC(C)[C@](O)(c1ccc2cc(OC(F)F)c(OC(F)F)cc2c1)c1c[nH]nn1
AUC(0-inf) (female human; oral; 600 mg; single dose): 54700 ng·h/mL

CCOc1cc2ncc(C#N)c(Nc3ccc(OCc4ccccn4)c(Cl)c3)c2cc1NC(=O)/C=C/[C@H]1CCCN1C
AUC(0-inf) (human; oral; 80 mg; single dose): 386 ng·h/mL

CN(C)CCCNC(=O)/C(=C/CCCCC(=O)NO)COc1cccc2ccccc12
AUC(0-inf) (human; intravenous; 250 mg/m²; single dose): 37500 ng·h/mL
